Drawing on ChEMBL document CHEMBL1131421, “Tetrahydro-isoquinoline-based factor Xa inhibitors” (J Med Chem, 1998), this text covers Ki and ED200 for 12 molecules.

A value given as a limit tells only on which side of the number the result lay.

Chain of Plasminogen (P00747 97-580 limits assumed): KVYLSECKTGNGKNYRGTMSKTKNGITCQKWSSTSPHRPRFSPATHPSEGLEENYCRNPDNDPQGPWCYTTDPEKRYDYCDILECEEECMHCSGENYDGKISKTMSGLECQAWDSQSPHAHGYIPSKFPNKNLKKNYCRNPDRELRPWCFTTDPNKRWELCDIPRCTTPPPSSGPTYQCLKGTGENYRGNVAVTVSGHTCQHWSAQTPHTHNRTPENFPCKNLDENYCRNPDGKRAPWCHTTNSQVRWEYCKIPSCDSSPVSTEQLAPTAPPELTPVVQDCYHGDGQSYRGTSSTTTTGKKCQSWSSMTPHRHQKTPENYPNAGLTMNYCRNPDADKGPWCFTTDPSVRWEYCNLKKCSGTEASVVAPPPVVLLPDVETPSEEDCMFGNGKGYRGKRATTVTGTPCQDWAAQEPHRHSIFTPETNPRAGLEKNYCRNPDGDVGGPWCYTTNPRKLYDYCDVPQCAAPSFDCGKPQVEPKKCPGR
Chain of Plasminogen (P00747 581-810 limits assumed): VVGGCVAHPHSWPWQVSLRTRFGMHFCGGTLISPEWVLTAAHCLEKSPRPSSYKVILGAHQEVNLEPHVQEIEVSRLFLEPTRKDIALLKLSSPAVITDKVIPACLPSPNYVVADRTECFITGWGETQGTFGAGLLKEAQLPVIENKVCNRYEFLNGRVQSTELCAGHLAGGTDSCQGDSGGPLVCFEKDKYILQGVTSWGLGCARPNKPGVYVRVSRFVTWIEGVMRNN

For the first test, the target named is Coagulation factor X (Homo sapiens, UniProt P00742). Put plainly: The inhibition constant against human Coagulation factor X.
Chain of Coagulation factor X (P00742 41-179 limits assumed): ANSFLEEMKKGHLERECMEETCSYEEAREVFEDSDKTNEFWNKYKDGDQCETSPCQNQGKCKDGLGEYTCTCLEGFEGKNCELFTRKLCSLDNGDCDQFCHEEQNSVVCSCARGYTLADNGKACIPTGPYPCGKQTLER
Chain of Coagulation factor X (P00742 235-488 limits assumed): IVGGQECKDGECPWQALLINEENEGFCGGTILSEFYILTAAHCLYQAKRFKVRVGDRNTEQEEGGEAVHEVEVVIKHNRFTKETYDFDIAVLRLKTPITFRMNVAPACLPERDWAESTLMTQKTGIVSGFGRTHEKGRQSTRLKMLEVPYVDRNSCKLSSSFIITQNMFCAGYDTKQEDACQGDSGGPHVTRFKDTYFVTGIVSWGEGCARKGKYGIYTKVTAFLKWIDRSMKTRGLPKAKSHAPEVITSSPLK
Turning to `CCOC(=O)C(Oc1ccc2c(c1)CN(C(=N)N)CC2)c1ccc(OC2CCOCC2)cc1` (configuration not stated), the Ki (commonly the dissociation constant of the complex between target and ligand, obtained from inhibition or displacement) was determined as 2 µM.

With `CCOC(=O)C(Oc1ccc2c(c1)CN(C(=N)N)CC2)c1ccc(O[C@H]2CCN(C3=CC(=O)CC(C)(C)C3)C2)cc1` (some centres not stated), the affinity, expressed as Ki, was 0.2 µM.

`CCOC(=O)C(Oc1ccc2c(c1)CN(C(=N)N)CC2)c1ccc(OC2CCN(C(=N)c3ccc(OC)cc3)CC2)cc1` (configuration not stated) gave a Ki of 0.021 µM.

`CCOC(=O)C(Oc1ccc2c(c1)CN(C(=N)N)CC2)c1ccc(OC2CCNCC2)cc1` (configuration not stated) showed a Ki of 2 µM.

Take `C=CCOC(=O)N1CCC(Oc2ccc(C(Oc3ccc4c(c3)CN(C(=N)N)CC4)C(=O)OCC)cc2)CC1` (configuration not stated): affinity was put at a Ki of 3 µM.

Consider `N=C(N)N1CCc2ccc(OC(C(=O)O)c3ccc(O[C@H]4CCN(C(=N)N)C4)cc3)cc2C1` (some centres not stated), for which the Ki was found to be 0.2 µM.

Molecule `N=C(N)N1CCC(Oc2ccc(C(Oc3ccc4c(c3)CN(C(=N)N)CC4)C(=O)O)cc2)CC1` (configuration not stated) returned a Ki of 0.044 µM.

`COc1ccc(C(=N)N2CCC(Oc3ccc(C(Oc4ccc5c(c4)CN(C(=N)N)CC5)C(=O)O)cc3)CC2)cc1` (configuration not stated) gave a Ki of 0.026 µM.

As to `CC(=N)N1CCC(Oc2ccc(C(Oc3ccc4c(c3)CN(C(=N)N)CC4)C(=O)O)cc2)CC1` (configuration not stated), the Ki came to 0.055 µM.

With `C=CCN1CC[C@H](Oc2ccc(C(Oc3ccc4c(c3)CN(C(=N)N)CC4)C(=O)OCC)cc2)C1` (some centres not stated), the Ki was 1 µM.

As for `CC(=O)N1CCC(Oc2ccc(C(Oc3ccc4c(c3)CN(C(=N)N)CC4)C(=O)O)cc2)CC1` (configuration not stated), the Ki came out at 0.4 µM.

Molecule `CCOC(=O)C(Oc1ccc2c(c1)CN(C(=N)N)CC2)c1ccc(OC2CCN(C(C)=O)CC2)cc1` (configuration not stated) returned a Ki of 3 µM.

Test system in the next test: not listed separately
Put plainly: The Anti-coagulant activity was tested by measuring activated partial thromboplastin time (aPTT). The test is classed as functional. An outline of the steps: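 Human citrated plasma (blood 9:1 with 0.11 mol/L sodium citrate, spun 3000 rpm 10 min, RT, used within 8 h) plus aPTT reagent and compound in DMSO (DMSO-only control), 3 min at 37 °C in a coagulometer; clotting time recorded at 1000, 200, 100, 10, 1 μM in plasma. ED200 (aPTT-doubling concentration) from nonlinear fit of y = a + b·x^c; quadruplicate determinations.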
Take `CCOC(=O)C(Oc1ccc2c(c1)CN(C(=N)N)CC2)c1ccc(OC2CCOCC2)cc1` (configuration not stated): the ED200 came to 250 µM.

`CCOC(=O)C(Oc1ccc2c(c1)CN(C(=N)N)CC2)c1ccc(O[C@H]2CCN(C3=CC(=O)CC(C)(C)C3)C2)cc1` (some centres not stated): the ED200 came out at 24 µM.

`CCOC(=O)C(Oc1ccc2c(c1)CN(C(=N)N)CC2)c1ccc(OC2CCN(C(=N)c3ccc(OC)cc3)CC2)cc1` (configuration not stated) showed an ED200 of 6 µM.

With `CCOC(=O)C(Oc1ccc2c(c1)CN(C(=N)N)CC2)c1ccc(OC2CCNCC2)cc1` (configuration not stated), the ED200 is 26 µM.

`C=CCOC(=O)N1CCC(Oc2ccc(C(Oc3ccc4c(c3)CN(C(=N)N)CC4)C(=O)OCC)cc2)CC1` (configuration not stated) showed an ED200 of 260 µM.

In the case of `N=C(N)N1CCc2ccc(OC(C(=O)O)c3ccc(O[C@H]4CCN(C(=N)N)C4)cc3)cc2C1` (some centres not stated), the ED200 was 40 µM.

`N=C(N)N1CCC(Oc2ccc(C(Oc3ccc4c(c3)CN(C(=N)N)CC4)C(=O)O)cc2)CC1` (configuration not stated) displayed an ED200 of 9 µM.

`COc1ccc(C(=N)N2CCC(Oc3ccc(C(Oc4ccc5c(c4)CN(C(=N)N)CC5)C(=O)O)cc3)CC2)cc1` (configuration not stated): the ED200 came to 7 µM.

For `CC(=N)N1CCC(Oc2ccc(C(Oc3ccc4c(c3)CN(C(=N)N)CC4)C(=O)O)cc2)CC1` (configuration not stated), the ED200 was determined as 11 µM.

The molecule `C=CCN1CC[C@H](Oc2ccc(C(Oc3ccc4c(c3)CN(C(=N)N)CC4)C(=O)OCC)cc2)C1` (some centres not stated) showed an ED200 of 27 µM.

Take `CC(=O)N1CCC(Oc2ccc(C(Oc3ccc4c(c3)CN(C(=N)N)CC4)C(=O)O)cc2)CC1` (configuration not stated): the ED200 stood at 150 µM.

As to `CCOC(=O)C(Oc1ccc2c(c1)CN(C(=N)N)CC2)c1ccc(OC2CCN(C(C)=O)CC2)cc1` (configuration not stated), the ED200 was 100 µM.

A further test has as its target T1, Prothrombin (Homo sapiens, UniProt P00734). Put plainly: The Anti-coagulant activity was tested by measuring thrombin clotting time (TT). The test is classed as functional. The essentials:
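Thrombin clotting time in human citrated plasma (blood 9:1 with 0.11 mol/L citrate, spun 3000 rpm 10 min, stored RT ≤8 h); plasma with compound in DMSO or DMSO control incubated 2 min at 37 °C in coagulometer. Clotting measured at 500, 100, 50, 5, 0.5 μM in plasma; doubling concentration (ED200) obtained by nonlinear regression of y = a + b·x^c.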
`CCOC(=O)C(Oc1ccc2c(c1)CN(C(=N)N)CC2)c1ccc(OC2CCOCC2)cc1` (configuration not stated) had an ED200 of 500 µM.

`CCOC(=O)C(Oc1ccc2c(c1)CN(C(=N)N)CC2)c1ccc(O[C@H]2CCN(C3=CC(=O)CC(C)(C)C3)C2)cc1` (some centres not stated) displayed an ED200 of 90 µM.

For the molecule `CCOC(=O)C(Oc1ccc2c(c1)CN(C(=N)N)CC2)c1ccc(OC2CCN(C(=N)c3ccc(OC)cc3)CC2)cc1` (configuration not stated), the ED200 worked out at 32 µM.

Molecule `CCOC(=O)C(Oc1ccc2c(c1)CN(C(=N)N)CC2)c1ccc(OC2CCNCC2)cc1` (configuration not stated) registered an ED200 of 71 µM.

For the molecule `C=CCOC(=O)N1CCC(Oc2ccc(C(Oc3ccc4c(c3)CN(C(=N)N)CC4)C(=O)OCC)cc2)CC1` (configuration not stated), the ED200 was above 500 µM.

For `N=C(N)N1CCc2ccc(OC(C(=O)O)c3ccc(O[C@H]4CCN(C(=N)N)C4)cc3)cc2C1` (some centres not stated), the ED200 is above 500 µM.

Molecule `N=C(N)N1CCC(Oc2ccc(C(Oc3ccc4c(c3)CN(C(=N)N)CC4)C(=O)O)cc2)CC1` (configuration not stated) displayed an ED200 above 500 µM.

In turn, `COc1ccc(C(=N)N2CCC(Oc3ccc(C(Oc4ccc5c(c4)CN(C(=N)N)CC5)C(=O)O)cc3)CC2)cc1` (configuration not stated) displayed an ED200 above 500 µM.

For the molecule `CC(=N)N1CCC(Oc2ccc(C(Oc3ccc4c(c3)CN(C(=N)N)CC4)C(=O)O)cc2)CC1` (configuration not stated), the ED200 was above 500 µM.

The molecule `C=CCN1CC[C@H](Oc2ccc(C(Oc3ccc4c(c3)CN(C(=N)N)CC4)C(=O)OCC)cc2)C1` (some centres not stated) displayed an ED200 of 240 µM.

As for `CC(=O)N1CCC(Oc2ccc(C(Oc3ccc4c(c3)CN(C(=N)N)CC4)C(=O)O)cc2)CC1` (configuration not stated), the ED200 is above 500 µM.

`CCOC(=O)C(Oc1ccc2c(c1)CN(C(=N)N)CC2)c1ccc(OC2CCN(C(C)=O)CC2)cc1` (configuration not stated) gave an ED200 of 200 µM.

For a further test, the target named is T1, Prothrombin. As to the kind of experiment: The inhibition constant against human thrombin.
`CCOC(=O)C(Oc1ccc2c(c1)CN(C(=N)N)CC2)c1ccc(OC2CCOCC2)cc1` (configuration not stated) came in with a Ki of 8 µM.

Turning to `CCOC(=O)C(Oc1ccc2c(c1)CN(C(=N)N)CC2)c1ccc(O[C@H]2CCN(C3=CC(=O)CC(C)(C)C3)C2)cc1` (some centres not stated), the Ki is above 100 µM.

In turn, `CCOC(=O)C(Oc1ccc2c(c1)CN(C(=N)N)CC2)c1ccc(OC2CCN(C(=N)c3ccc(OC)cc3)CC2)cc1` (configuration not stated) registered an inhibition constant (Ki) of 5 µM.

In turn, `CCOC(=O)C(Oc1ccc2c(c1)CN(C(=N)N)CC2)c1ccc(OC2CCNCC2)cc1` (configuration not stated) registered a Ki of 16 µM.

Take `C=CCOC(=O)N1CCC(Oc2ccc(C(Oc3ccc4c(c3)CN(C(=N)N)CC4)C(=O)OCC)cc2)CC1` (configuration not stated): the Ki was found to be 4 µM.

`N=C(N)N1CCc2ccc(OC(C(=O)O)c3ccc(O[C@H]4CCN(C(=N)N)C4)cc3)cc2C1` (some centres not stated) came in with a Ki above 100 µM.

With `N=C(N)N1CCC(Oc2ccc(C(Oc3ccc4c(c3)CN(C(=N)N)CC4)C(=O)O)cc2)CC1` (configuration not stated), the Ki is above 100 µM.

The molecule `COc1ccc(C(=N)N2CCC(Oc3ccc(C(Oc4ccc5c(c4)CN(C(=N)N)CC5)C(=O)O)cc3)CC2)cc1` (configuration not stated) registered a Ki above 100 µM.

With `CC(=N)N1CCC(Oc2ccc(C(Oc3ccc4c(c3)CN(C(=N)N)CC4)C(=O)O)cc2)CC1` (configuration not stated), the Ki was above 100 µM.

`C=CCN1CC[C@H](Oc2ccc(C(Oc3ccc4c(c3)CN(C(=N)N)CC4)C(=O)OCC)cc2)C1` (some centres not stated) came in with a Ki above 100 µM.

As to `CC(=O)N1CCC(Oc2ccc(C(Oc3ccc4c(c3)CN(C(=N)N)CC4)C(=O)O)cc2)CC1` (configuration not stated), the Ki was above 100 µM.

On to `CCOC(=O)C(Oc1ccc2c(c1)CN(C(=N)N)CC2)c1ccc(OC2CCN(C(C)=O)CC2)cc1` (configuration not stated), for which the Ki was above 100 µM.

The target of the next test is Trypsin (Homo sapiens, UniProt P07477+P07478+P35030). Put plainly: The inhibition constant against human trypsin. The test is classed as protein assay.
Regarding `CCOC(=O)C(Oc1ccc2c(c1)CN(C(=N)N)CC2)c1ccc(OC2CCOCC2)cc1` (configuration not stated), the Ki was found to be 3 µM.

`CCOC(=O)C(Oc1ccc2c(c1)CN(C(=N)N)CC2)c1ccc(O[C@H]2CCN(C3=CC(=O)CC(C)(C)C3)C2)cc1` (some centres not stated) showed a Ki of 10 µM.

In turn, `CCOC(=O)C(Oc1ccc2c(c1)CN(C(=N)N)CC2)c1ccc(OC2CCN(C(=N)c3ccc(OC)cc3)CC2)cc1` (configuration not stated) yielded a Ki of 0.2 µM.

`CCOC(=O)C(Oc1ccc2c(c1)CN(C(=N)N)CC2)c1ccc(OC2CCNCC2)cc1` (configuration not stated) came in with a Ki of 3 µM.

As for `N=C(N)N1CCc2ccc(OC(C(=O)O)c3ccc(O[C@H]4CCN(C(=N)N)C4)cc3)cc2C1` (some centres not stated), the Ki was 1 µM.

Molecule `N=C(N)N1CCC(Oc2ccc(C(Oc3ccc4c(c3)CN(C(=N)N)CC4)C(=O)O)cc2)CC1` (configuration not stated) registered a Ki of 0.2 µM.

In the case of `COc1ccc(C(=N)N2CCC(Oc3ccc(C(Oc4ccc5c(c4)CN(C(=N)N)CC5)C(=O)O)cc3)CC2)cc1` (configuration not stated), the inhibition constant Ki was determined as 0.2 µM.

Consider `CC(=N)N1CCC(Oc2ccc(C(Oc3ccc4c(c3)CN(C(=N)N)CC4)C(=O)O)cc2)CC1` (configuration not stated), for which the Ki came to 2 µM.

`C=CCN1CC[C@H](Oc2ccc(C(Oc3ccc4c(c3)CN(C(=N)N)CC4)C(=O)OCC)cc2)C1` (some centres not stated) had an inhibition constant Ki of 10 µM.

As to `CC(=O)N1CCC(Oc2ccc(C(Oc3ccc4c(c3)CN(C(=N)N)CC4)C(=O)O)cc2)CC1` (configuration not stated), the inhibitory constant (Ki) was 5 µM.

With `CCOC(=O)C(Oc1ccc2c(c1)CN(C(=N)N)CC2)c1ccc(OC2CCN(C(C)=O)CC2)cc1` (configuration not stated), the Ki worked out at 10 µM.

A further test concerns the target Plasminogen (Homo sapiens, UniProt P00747). Put plainly: The inhibition constant against human plasmin.
On to `CCOC(=O)C(Oc1ccc2c(c1)CN(C(=N)N)CC2)c1ccc(OC2CCOCC2)cc1` (configuration not stated), for which affinity was put at a Ki of 26 µM.

`CCOC(=O)C(Oc1ccc2c(c1)CN(C(=N)N)CC2)c1ccc(O[C@H]2CCN(C3=CC(=O)CC(C)(C)C3)C2)cc1` (some centres not stated) gave a Ki of 50 µM.

`CCOC(=O)C(Oc1ccc2c(c1)CN(C(=N)N)CC2)c1ccc(OC2CCNCC2)cc1` (configuration not stated): the Ki was found to be 25 µM.

`C=CCOC(=O)N1CCC(Oc2ccc(C(Oc3ccc4c(c3)CN(C(=N)N)CC4)C(=O)OCC)cc2)CC1` (configuration not stated): the affinity, expressed as Ki, was 14 µM.

On to `N=C(N)N1CCC(Oc2ccc(C(Oc3ccc4c(c3)CN(C(=N)N)CC4)C(=O)O)cc2)CC1` (configuration not stated), for which the Ki came to 44 µM.

Take `CC(=N)N1CCC(Oc2ccc(C(Oc3ccc4c(c3)CN(C(=N)N)CC4)C(=O)O)cc2)CC1` (configuration not stated): the Ki is 52 µM.

`C=CCN1CC[C@H](Oc2ccc(C(Oc3ccc4c(c3)CN(C(=N)N)CC4)C(=O)OCC)cc2)C1` (some centres not stated) registered a Ki of 50 µM.

Take `CCOC(=O)C(Oc1ccc2c(c1)CN(C(=N)N)CC2)c1ccc(OC2CCN(C(C)=O)CC2)cc1` (configuration not stated): the affinity, expressed as Ki, was 10 µM.
